The record followed here is ChEMBL document CHEMBL4052710 (Bioorg Med Chem Lett, 2017).

Activity calls are given as the source filed them. No cut-off for these calls is given here.

In series [1] the test system is T47D. Description: Induction of apoptosis in human T47D cells assessed as late apoptotic cells level at 0.25 uM incubated for 48 hrs by annexin V-FITC and propidium iodide staining based flow cytometry (reference value: 0.48%). The class given is functional.
The test system of series [2] is T47D. Nature of the series: Induction of apoptosis in human T47D cells assessed as necrotic cells level at 5 uM incubated for 48 hrs by annexin V-FITC and propidium iodide staining based flow cytometry (reference value: 2.79%). The class given is functional.
In series [3] the test system is T47D. Description: Induction of apoptosis in human T47D cells assessed as viable cells level at 0.25 uM incubated for 48 hrs by annexin V-FITC and propidium iodide staining based flow cytometry (reference value: 96%). The class given is functional.
Series [4] deals with A549. Description: Growth inhibition of human A549 cells incubated for 72 hrs at 10 uM by CCK8 assay. The class given is functional. To be noted: A549, 72 h, read-out: GI. The procedure, abridged: (§1)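 CCK8 viability assay on a panel of human cancer cell lines, with an initial screen at fixed concentrations of 1 µM and 10 µM.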
Series [5] concerns the target CDK18/Cyclin Y (Homo sapiens) (UniProt Q07002+Q8ND76). Description: Inhibition of human CDK18/CyclinY at 1 uM by enzymatic radiometric assay. The class given is protein-complex assay. The procedure, abridged:
(§2)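 Kinase panel run through the Eurofins KinaseProfiler, with compound at a fixed 1 µM. Values are means of two independent experiments.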

Series [6] concerns T47D. Description: Induction of cell cycle arrest in human T47D cells assessed as increase in G2 phase accumulation at 0.1 to 1 uM incubated for 24 hrs by flow cytometry. The format is functional, cell-based. In a few lines: (§3)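 Cells were treated for 24 h with compound at 0.1, 0.5 and 1 µM, with LEE011 or vehicle (DMSO) alongside. Cell-cycle phase distribution was then determined by flow cytometry.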

Series [7] has as its system NCI-H1299. Nature of the series: Growth inhibition of human H1299 cells incubated for 72 hrs at 10 uM by CCK8 assay. The format is functional. The note with it: NCI-H1299, 72 h, read-out: GI. The procedure, abridged:
as §1

The subject of series [8] is T47D. Description: Growth inhibition of human T47D cells incubated for 72 hrs at 1 uM by CCK8 assay. The format is functional. The note with it: read-out: GI. The procedure, abridged: as §1
In another series the test system is HeLa. Nature of the series: Growth inhibition of human HeLa cells incubated for 72 hrs at 10 uM by CCK8 assay. The class given is functional. The note with it: read-out: GI. In a few lines: as §1
For another series, the system named is NCI-H460. Nature of the series: Growth inhibition of human H460 cells incubated for 72 hrs by CCK8 assay. The note with it: NCI-H460, 72 h. The class given is functional, cell-based.
Series [9] relates to T47D. Description: Induction of apoptosis in human T47D cells assessed as early apoptotic cells level at 5 uM incubated for 48 hrs by annexin V-FITC and propidium iodide staining based flow cytometry (reference value: 0.75%). The class given is functional.
The next series deals with CDK9/cyclin T1 (Homo sapiens, UniProt P50750). Nature of the series: Inhibition of human CDK9/CyclinT1 by enzymatic radiometric assay. The class given is protein-complex assay. The procedure, abridged: (§4)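 IC50 was determined through a commercial kinase profiling service. Values are the mean of two independent experiments.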
Sequence of CDK9/cyclin T1 (O60563 whole entry): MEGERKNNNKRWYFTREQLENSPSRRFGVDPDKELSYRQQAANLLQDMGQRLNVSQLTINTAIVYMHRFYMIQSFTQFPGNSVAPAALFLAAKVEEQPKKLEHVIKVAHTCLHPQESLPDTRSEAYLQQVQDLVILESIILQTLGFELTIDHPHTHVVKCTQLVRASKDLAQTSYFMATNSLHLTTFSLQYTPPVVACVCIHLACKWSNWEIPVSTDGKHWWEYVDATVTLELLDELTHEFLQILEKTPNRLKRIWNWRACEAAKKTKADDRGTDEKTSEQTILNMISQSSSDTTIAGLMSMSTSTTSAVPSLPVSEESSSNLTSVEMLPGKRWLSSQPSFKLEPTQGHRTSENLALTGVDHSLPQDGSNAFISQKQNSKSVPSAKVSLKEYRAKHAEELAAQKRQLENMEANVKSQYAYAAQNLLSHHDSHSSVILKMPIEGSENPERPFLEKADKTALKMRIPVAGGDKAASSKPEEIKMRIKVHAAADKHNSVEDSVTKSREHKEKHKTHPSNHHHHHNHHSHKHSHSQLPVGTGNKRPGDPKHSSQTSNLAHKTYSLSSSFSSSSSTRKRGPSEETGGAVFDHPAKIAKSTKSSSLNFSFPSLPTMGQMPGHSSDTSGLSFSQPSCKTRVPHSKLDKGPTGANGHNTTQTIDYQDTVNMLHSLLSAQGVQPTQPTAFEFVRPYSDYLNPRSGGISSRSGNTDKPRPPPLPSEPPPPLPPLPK
Sequence of CDK9/cyclin T1 (P50750 whole entry): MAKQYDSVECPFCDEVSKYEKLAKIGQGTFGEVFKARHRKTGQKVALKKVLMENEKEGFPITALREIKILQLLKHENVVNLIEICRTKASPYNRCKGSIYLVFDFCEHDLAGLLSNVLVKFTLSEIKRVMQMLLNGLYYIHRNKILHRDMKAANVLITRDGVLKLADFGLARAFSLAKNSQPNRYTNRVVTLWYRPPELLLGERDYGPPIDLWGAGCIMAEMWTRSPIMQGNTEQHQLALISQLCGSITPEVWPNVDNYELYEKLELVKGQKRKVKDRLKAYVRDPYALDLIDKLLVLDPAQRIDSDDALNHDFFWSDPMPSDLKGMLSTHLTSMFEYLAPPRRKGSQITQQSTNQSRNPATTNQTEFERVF
Series [10] concerns NCI-H1299. Nature of the series: Growth inhibition of human H1299 cells incubated for 72 hrs by CCK8 assay. The class given is functional, cell-based. The note with it: NCI-H1299, 72 h.
Series [11] concerns T47D. Description: Induction of apoptosis in human T47D cells incubated for 48 hrs by annexin V-FITC and propidium iodide staining based flow cytometry. The format is functional, cell-based.
The subject of series [12] is T47D. Description: Induction of cell cycle arrest in human T47D cells assessed as reduction in S phase accumulation at 0.1 to 1 uM incubated for 24 hrs by flow cytometry. The format is functional, cell-based. In a few lines:
as §3

Series [13] deals with CDK12/Cyclin K (Homo sapiens) (UniProt O75909+Q9NYV4). Nature of the series: Inhibition of human CDK12/CyclinK at 1 uM by enzymatic radiometric assay. The class given is protein-complex assay. The procedure, abridged:
as §2

For a further series, the system named is 4T1. Description: Antitumor activity against mouse 4T1 cells xenografted in BALB/C mouse assessed as inhibition of tumor growth at 50 to 150 mg/kg/day, ip dosed for 21 consecutive days. The format is functional, organism-based. The procedure, abridged:
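Cells implanted orthotopically into mammary fat pads of female BALB/c mice aged 6-8 weeks. Dosing began once tumours averaged 100 mm3: daily IP injection at 50, 100 or 150 mg/kg/day for 21 consecutive days, with a solvent control group. Tumour volume and body weight were followed, given as mean ± SD.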

In series [14] the test system is A549. Description: Growth inhibition of human A549 cells incubated for 72 hrs by CCK8 assay. The note with it: A549, 72 h. The format is functional, cell-based.
Series [15] has as its target Vascular endothelial growth factor receptor 2 (Homo sapiens, UniProt P35968). Description: Inhibition of human VEGFR2 by enzymatic radiometric assay. The procedure, abridged: as §4
The target of series [16] is Cyclin-dependent kinase 2/cyclin E1 (Homo sapiens) (UniProt P24864+P24941). Description: Inhibition of human CDK2/CyclinE at 1 uM by enzymatic radiometric assay. The class given is protein-complex assay. In a few lines: as §2
In the next series the test system is Mus musculus. Description: Toxicity in mouse 4T1 cells xenografted BALB/C mouse assessed as induction of body weight loss at 50 to 150 mg/kg/day, ip dosed for 21 consecutive days. The class given is organism-based. To be noted: in vivo. The procedure, abridged: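 Tumor cells were implanted orthotopically into the mammary fat pads of female BALB/c mice aged 6-8 weeks. Once tumors averaged 100 mm3, mice received daily IP injections of 50, 100 or 150 mg/kg/day, or solvent control, for 21 consecutive days. Body weight was tracked and reported as mean with SD.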

Sequence of CDK12/Cyclin K (Homo sapiens) (O75909 whole entry, looked up): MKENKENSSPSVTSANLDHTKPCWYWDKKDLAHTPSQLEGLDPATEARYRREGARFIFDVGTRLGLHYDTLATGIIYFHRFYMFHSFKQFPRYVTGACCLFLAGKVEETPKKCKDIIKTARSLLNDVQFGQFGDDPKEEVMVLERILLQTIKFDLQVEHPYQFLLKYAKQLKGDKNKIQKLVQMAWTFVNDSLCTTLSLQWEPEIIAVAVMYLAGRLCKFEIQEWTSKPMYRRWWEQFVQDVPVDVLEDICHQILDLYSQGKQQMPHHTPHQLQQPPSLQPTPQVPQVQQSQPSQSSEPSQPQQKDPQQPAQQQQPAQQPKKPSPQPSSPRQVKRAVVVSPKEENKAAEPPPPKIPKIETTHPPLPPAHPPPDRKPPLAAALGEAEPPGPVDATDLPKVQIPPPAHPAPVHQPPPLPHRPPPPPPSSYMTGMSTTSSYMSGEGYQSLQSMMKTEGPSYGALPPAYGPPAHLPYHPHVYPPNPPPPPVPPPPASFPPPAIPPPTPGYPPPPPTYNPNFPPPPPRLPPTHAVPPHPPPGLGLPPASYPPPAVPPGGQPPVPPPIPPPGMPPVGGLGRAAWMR
Sequence of CDK12/Cyclin K (Homo sapiens) (Q9NYV4 whole entry, looked up): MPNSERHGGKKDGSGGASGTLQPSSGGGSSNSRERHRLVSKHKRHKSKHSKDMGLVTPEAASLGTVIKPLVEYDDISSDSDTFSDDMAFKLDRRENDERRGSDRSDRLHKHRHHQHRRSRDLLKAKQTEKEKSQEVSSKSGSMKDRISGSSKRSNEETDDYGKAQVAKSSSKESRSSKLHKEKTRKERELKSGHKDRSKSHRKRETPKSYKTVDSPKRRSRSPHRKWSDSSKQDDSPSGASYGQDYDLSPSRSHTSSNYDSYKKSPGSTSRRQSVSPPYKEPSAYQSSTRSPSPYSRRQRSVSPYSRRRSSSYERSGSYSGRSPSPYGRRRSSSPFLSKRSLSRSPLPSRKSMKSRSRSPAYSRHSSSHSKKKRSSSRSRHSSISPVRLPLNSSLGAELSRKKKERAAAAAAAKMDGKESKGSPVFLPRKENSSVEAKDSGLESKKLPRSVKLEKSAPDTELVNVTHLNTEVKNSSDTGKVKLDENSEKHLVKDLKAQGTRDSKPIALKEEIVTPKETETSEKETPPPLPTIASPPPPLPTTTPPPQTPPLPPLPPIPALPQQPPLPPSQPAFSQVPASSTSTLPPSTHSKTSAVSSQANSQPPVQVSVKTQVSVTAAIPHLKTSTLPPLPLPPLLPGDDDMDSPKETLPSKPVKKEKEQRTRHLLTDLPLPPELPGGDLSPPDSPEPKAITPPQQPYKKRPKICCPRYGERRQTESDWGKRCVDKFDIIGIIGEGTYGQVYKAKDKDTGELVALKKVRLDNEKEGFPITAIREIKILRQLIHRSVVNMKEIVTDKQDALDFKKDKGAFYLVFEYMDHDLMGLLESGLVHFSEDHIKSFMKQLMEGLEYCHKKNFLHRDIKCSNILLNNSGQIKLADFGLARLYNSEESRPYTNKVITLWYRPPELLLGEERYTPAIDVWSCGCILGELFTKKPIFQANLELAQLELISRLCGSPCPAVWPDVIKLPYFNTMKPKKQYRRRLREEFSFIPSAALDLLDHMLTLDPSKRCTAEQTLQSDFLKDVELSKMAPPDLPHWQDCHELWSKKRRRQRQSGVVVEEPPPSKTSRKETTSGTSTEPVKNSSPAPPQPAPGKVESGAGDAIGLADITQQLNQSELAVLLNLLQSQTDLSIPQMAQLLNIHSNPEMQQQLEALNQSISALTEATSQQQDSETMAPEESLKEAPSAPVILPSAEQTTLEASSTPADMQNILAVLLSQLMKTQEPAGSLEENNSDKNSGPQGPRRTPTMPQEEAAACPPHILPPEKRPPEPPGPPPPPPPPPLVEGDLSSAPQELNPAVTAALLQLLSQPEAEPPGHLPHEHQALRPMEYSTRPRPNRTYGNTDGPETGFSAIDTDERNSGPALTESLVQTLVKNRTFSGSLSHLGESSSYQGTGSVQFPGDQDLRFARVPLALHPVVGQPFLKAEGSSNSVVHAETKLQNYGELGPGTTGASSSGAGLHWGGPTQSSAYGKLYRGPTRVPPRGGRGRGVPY
Sequence of Vascular endothelial growth factor receptor 2 (P35968 whole entry): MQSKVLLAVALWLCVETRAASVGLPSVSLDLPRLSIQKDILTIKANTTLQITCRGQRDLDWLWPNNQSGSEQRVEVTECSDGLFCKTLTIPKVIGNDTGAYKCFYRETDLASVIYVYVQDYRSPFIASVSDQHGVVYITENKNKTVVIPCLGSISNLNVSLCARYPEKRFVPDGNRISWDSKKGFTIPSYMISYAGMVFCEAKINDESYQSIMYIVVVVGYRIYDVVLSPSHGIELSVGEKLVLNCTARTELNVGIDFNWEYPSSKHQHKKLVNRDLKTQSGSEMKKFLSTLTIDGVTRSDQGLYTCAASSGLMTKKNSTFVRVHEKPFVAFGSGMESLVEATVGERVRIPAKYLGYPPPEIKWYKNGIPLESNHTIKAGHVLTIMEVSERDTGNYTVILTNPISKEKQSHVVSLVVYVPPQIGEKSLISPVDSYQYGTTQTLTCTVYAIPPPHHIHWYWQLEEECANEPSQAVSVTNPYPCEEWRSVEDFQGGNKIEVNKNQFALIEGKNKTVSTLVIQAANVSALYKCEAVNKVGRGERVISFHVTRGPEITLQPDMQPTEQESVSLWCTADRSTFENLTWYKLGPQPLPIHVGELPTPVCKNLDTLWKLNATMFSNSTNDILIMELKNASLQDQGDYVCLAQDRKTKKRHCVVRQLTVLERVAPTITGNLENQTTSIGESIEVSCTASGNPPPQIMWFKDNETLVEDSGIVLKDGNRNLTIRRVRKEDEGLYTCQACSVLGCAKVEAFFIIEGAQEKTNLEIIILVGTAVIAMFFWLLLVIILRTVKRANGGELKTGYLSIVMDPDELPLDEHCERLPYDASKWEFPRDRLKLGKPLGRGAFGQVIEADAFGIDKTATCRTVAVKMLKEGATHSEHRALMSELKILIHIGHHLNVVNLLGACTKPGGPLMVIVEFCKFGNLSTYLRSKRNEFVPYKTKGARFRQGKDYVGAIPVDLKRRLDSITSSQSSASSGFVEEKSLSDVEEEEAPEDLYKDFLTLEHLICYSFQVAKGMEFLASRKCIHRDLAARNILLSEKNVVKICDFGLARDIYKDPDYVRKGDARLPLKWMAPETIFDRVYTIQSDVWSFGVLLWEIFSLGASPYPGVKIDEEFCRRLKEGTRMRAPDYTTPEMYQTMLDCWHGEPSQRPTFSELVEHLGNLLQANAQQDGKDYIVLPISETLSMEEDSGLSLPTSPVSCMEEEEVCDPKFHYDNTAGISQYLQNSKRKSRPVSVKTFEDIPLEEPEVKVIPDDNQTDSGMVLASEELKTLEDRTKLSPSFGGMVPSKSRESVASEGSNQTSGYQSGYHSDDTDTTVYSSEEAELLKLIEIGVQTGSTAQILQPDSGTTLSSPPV

For the molecule `CN(C)C(=O)c1cc2cnc(Nc3ccc(NC(=O)C4(C(=O)Nc5ccc(F)cc5)CC4)cc3)nc2n1C1CCCC1`, the Activity was 3.28% in the series with T47D [1]; 2.23% in the series on T47D [2]; 94.2% with T47D [3]; 7.45% in the series with T47D [9]; “Dose-dependent effect” with T47D [11]; “Non-Toxic” with Mus musculus. Also, the inhibition of growth at 10 µM is 102% in the series with A549 [4], 90.8% with NCI-H1299 [7] and 73.7% in the series with HeLa. The inhibition in series [5] came out at 6%; in series [13], 24%; in [16], 85%. The outcome with T47D [6] and in the series on T47D [12] was Active. In addition, the inhibition of growth at 1 µM with T47D [8] came out at 74.7%. For the same molecule, the IC50 with NCI-H460 was 359 nM; against CDK9/cyclin T1, 12 nM; in the series with NCI-H1299 [10] it was 221 nM; in the series with A549 [14] it was 456 nM; in series [15], more than 10000 nM. The TGI entry with 4T1 was “Dose-dependent effect”.
